Reference: ChEMBL document CHEMBL1151302, “Cytotoxic and leishmanicidal aminoglycosteroids and aminosteroids from Holarrhena curtisii” (J Nat Prod, 1998)
≈ marks a conversion by molar mass, not a printed value.

Tests used:
P388 [1] = assay: Cytotoxicity against vincristine-resistant mouse P388 cells after 3 days by MTT assay; type: functional, cell-based; conditions: P388, 72 h
How it was run: (§1)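 Cells were kept in MEM with 10% fetal calf serum and kanamycin; the P-388/VCR line also received 0.5 μg/mL vincristine. Cells were seeded at 20 000 cells/mL and tested at eight concentrations, starting from 25 μg/mL in the well. After 3 days of culture, living cells were counted by MTT staining. Each experiment was run three times.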

Leishmania donovani = assay: Antileishmanial activity against Leishmania donovani promastigotes after 6 to 7 hrs; type: functional, organism-based
How it was run: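 Promastigotes were maintained in 199 medium with 10% fetal calf serum and kanamycin. They were plated at 10 000 cells/mL and exposed to four sample concentrations, starting from 25 μg/mL in the well.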

P388 [2] = assay: Cytotoxicity against mouse P388 cells after 3 days by MTT assay; type: functional, cell-based; conditions: P388, 72 h; how it was run: as §1
HL-60 = assay: Cytotoxicity against human HL60 cells after 3 days by MTT assay; type: functional, cell-based; conditions: HL-60, 72 h; how it was run: as §1
P388 [3] = assay: Cytotoxicity against adriamycin-resistant mouse P388 cells after 3 days by MTT assay; type: functional, cell-based; conditions: P388, 72 h; how it was run: as §1

Row | SMILES | IC50 (P388 [1]) | IC50 (Leishmania donovani) | IC50 (P388 [2]) | IC50 (HL-60) | IC50 (P388 [3])
1 | CN[C@H]1[C@@H](OC)C[C@H](O[C@H]2CC[C@@]3(C)[C@@H](CC[C@@H]4[C@@H]3CC[C@]3(C)[C@H](C(C)=O)CC[C@]43O)C2)O[C@@H]1C | 10.1 µg/mL (≈ 20.5 µM) | 6.25 µg/mL (≈ 12.7 µM) | 17 µg/mL (≈ 34.6 µM) | 0.01 µg/mL (≈ 0.0203 µM) | 10.4 µg/mL (≈ 21.2 µM)
2 | CO[C@H]1C[C@H](O[C@H]2CC[C@@]3(C)[C@@H](CC[C@@H]4[C@@H]3CC[C@]3(C)[C@@H](C(C)=O)CC[C@]43O)C2)O[C@H](C)[C@H]1N | 3.5 µg/mL (≈ 7.33 µM) | 1.56 µg/mL (≈ 3.27 µM) | 4 µg/mL (≈ 8.37 µM) | 2.6 µg/mL (≈ 5.44 µM) | 11.5 µg/mL (≈ 24.1 µM)
3 | CC(=O)[C@H]1C[C@H](O)[C@H]2[C@@H]3CC=C4C[C@H](N)CC[C@]4(C)[C@H]3CC[C@@]21C | 1.4 µg/mL (≈ 4.22 µM) | > 1.56 µg/mL | 4.1 µg/mL (≈ 12.4 µM) | 1.2 µg/mL (≈ 3.62 µM) | 3.6 µg/mL (≈ 10.9 µM)
4 | CC(=O)[C@H]1CC[C@]2(O)[C@@H]3CC[C@H]4C[C@H](N)CC[C@]4(C)[C@H]3CC[C@]12C | 3.4 µg/mL (≈ 10.2 µM) | 6.25 µg/mL (≈ 18.7 µM) | 3.6 µg/mL (≈ 10.8 µM) | 10.1 µg/mL (≈ 30.3 µM) | 8.6 µg/mL (≈ 25.8 µM)
5 | CO[C@H]1C[C@H](O[C@H]2CC[C@@]3(C)[C@@H](CC[C@@H]4[C@@H]3CC[C@]3(C)[C@H](C(C)=O)CC[C@]43O)C2)O[C@H](C)[C@H]1N | 10.2 µg/mL (≈ 21.4 µM) | 6.25 µg/mL (≈ 13.1 µM) | 10.5 µg/mL (≈ 22 µM) | 0.21 µg/mL (≈ 0.44 µM) | 13.5 µg/mL (≈ 28.3 µM)
6 | CN[C@H]1[C@@H](OC)C[C@H](O[C@H]2CC[C@@]3(C)[C@@H](CC[C@@H]4[C@@H]3CC[C@]3(C)[C@@H](C(C)=O)CC[C@]43O)C2)O[C@@H]1C [HOLACURTINE] | 2.8 µg/mL (≈ 5.69 µM) | 1.56 µg/mL (≈ 3.17 µM) | 4.2 µg/mL (≈ 8.54 µM) | 0.86 µg/mL (≈ 1.75 µM) | 3.4 µg/mL (≈ 6.91 µM)
7 | CO[C@H]1C[C@H](O[C@H]2CC[C@@]3(C)C(=CC[C@@H]4[C@@H]3CC[C@]3(C)[C@@H](C(C)=O)C[C@H](O)[C@]43O)C2)O[C@H](C)[C@H]1N [HOLACURTINOL] | 10 µg/mL (≈ 20.3 µM) | 6.25 µg/mL (≈ 12.7 µM) | 16 µg/mL (≈ 32.5 µM) | 2.6 µg/mL (≈ 5.29 µM) | 10.4 µg/mL (≈ 21.2 µM)
8 | CC(=O)[C@H]1CC[C@H]2[C@@H]3CC=C4C[C@H](N)CC[C@]4(C)[C@H]3CC[C@]12C [HOLAMINE] | 0.83 µg/mL (≈ 2.63 µM) | 0.39 µg/mL (≈ 1.24 µM) | 0.91 µg/mL (≈ 2.88 µM) | 0.2 µg/mL (≈ 0.634 µM) | 0.85 µg/mL (≈ 2.69 µM)
